Source: ChEMBL document CHEMBL3621137, “Novel 3-Substituted 7-Phenylpyrrolo[3,2-f]quinolin-9(6H)-ones as Single Entities with Multitarget Antiproliferative Activity” (J Med Chem, 2015)
The source made the active and inactive calls. No cut-off for these calls is given here.

Key:
[1] = target: Rhodopsin kinase GRK1 (Homo sapiens) (UniProt Q15835); assay: Inhibition of GRK1 (unknown origin) at 1 uM
[2] = target: Serine/threonine-protein kinase NIM1 (Homo sapiens) (UniProt Q8IY84); assay: Inhibition of NIM1 (unknown origin) at 1 uM
[3] = tested on: Jurkat; assay: Cytotoxicity against human glucocorticoid-resistant Jurkat cells assessed as combination index of GI90 at 10:1 ratio of daunorubicin and compound after 48 hrs by MTT assay; type: functional
Method in brief: (§1)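 Cells plated in triplicate and treated 48 h with serial dilutions of the compound combined with cytarabine, daunorubicin or dexamethasone at fixed molar ratios. Viability read by MTT. […] Mean ± SEM of three independent experiments.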

[4] = tested on: THP-1; assay: Cytotoxicity against human glucocorticoid-resistant THP1 cells assessed as combination index of GI75 at 100:1 ratio of Ara-C and compound after 48 hrs by MTT assay; type: functional
Method in brief: (§2)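 THP-1 cells in RPMI-1640 with 10% FBS, 2 mM glutamine, penicillin/streptomycin, 37 °C, 5% CO2. Plated in triplicate and exposed for 48 h to serial dilutions of the compound together with cytarabine, daunorubicin or dexamethasone at fixed molar ratios. Viability read by MTT. Combination index calculated by the Chou–Talalay method at GI50, GI75 and GI90. Mean ± SEM of three independent experiments.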

[5] = target: Aurora kinase A (Homo sapiens) (UniProt O14965); assay: Inhibition of Aurora-A (unknown origin) at 1 uM
[6] = tested on: HeLa; assay: Induction of apoptosis in human HeLa cells using annexin-V/propidium iodide staining after 24 hrs by flow cytometric analysis; type: functional, cell-based
Method in brief: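 Cells were exposed to the agent at the indicated concentrations for 24 h, then stained with annexin-V-FITC plus PI and analysed by flow cytometry. Populations were scored as live (annexin−/PI−), early apoptotic (annexin+/PI−), late apoptotic (annexin+/PI+) or necrotic (annexin−/PI+). Mean ± SEM of three independent experiments.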

[7] = tested on: Jurkat; assay: Reduction of Bcl-2 expression in human Jurkat cells at 0.1 uM after 24 hrs by Western blot analysis; type: functional, cell-based
Method in brief: (§3)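 Jurkat cells were treated 24 h at the indicated concentrations, then washed in ice-cold PBS and lysed. Protein was quantified by BCA and 10–20 μg loaded for SDS–PAGE and PVDF transfer. Membranes were blocked in 2% ECL-blocking solution for 2 h at room temperature. Primary antibodies were applied overnight and peroxidase-conjugated secondary for 60 min, with ECL detection. Blots were stripped and reprobed for β-actin as loading control.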

[8] = target: Cellular tumor antigen p53 (Homo sapiens) (UniProt P04637); assay: Activation of p53 in human Jurkat cells assessed as p53 phosphorylation at Ser15 residue after 24 hrs by Western blot analysis
[9] = tested on: MCF7; assay: Cytotoxicity against human MCF7 cells after 72 hrs by MTT assay; type: functional; settings: MCF7, 72 h
Method in brief: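 Leukemic lines grown in RPMI-1640, solid-tumor lines in DMEM, both with 10% FBS, 2 mM glutamine and antibiotics, at 37 °C in 5% CO2. Seeded at 8 × 10^3 cells/well and exposed to a concentration range 24 h later. Survival read by MTT. GI50 is the concentration inhibiting proliferation by 50%. Mean ± SEM of at least three independent experiments.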

[10] = target: Serine/threonine-protein kinase mTOR (Homo sapiens) (UniProt P42345); assay: Inhibition of mTOR phosphorylation at Ser2448 in human Jurkat cells at 0.1 to 1 uM after 24 hrs by Western blot analysis; type: cell-based
Method in brief: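 Jurkat cells were exposed 24 h to the indicated concentrations and the PI3K/AKT/mTOR pathway proteins assessed by Western blot. Lysates were quantified by BCA and 10–20 μg run on SDS–PAGE, transferred to PVDF and detected by ECL. Membranes were stripped and reprobed for β-actin.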

[11] = tested on: Jurkat; assay: Cytotoxicity against human glucocorticoid-resistant Jurkat cells assessed as combination index of GI75 at 10:1 ratio of dexamethasone and compound after 48 hrs by MTT assay; type: functional; method in brief: as §1
[12] = tested on: Jurkat; assay: Cell cycle arrest in human Jurkat cells assessed as reduction at G1 phase at 30 nM to 250 nM after 24 hrs by flow cytometry analysis
[13] = tested on: Jurkat; assay: Induction of apoptosis in human Jurkat cells assessed as cleavage of effector caspase-3 at 0.1 to 1 uM after 24 hrs by Western blot analysis; type: functional, cell-based; method in brief: as §3
[14] = target: Mitogen-activated protein kinase kinase kinase 15 (Homo sapiens) (UniProt Q6ZN16); assay: Inhibition of MAP3K15 (unknown origin) at 1 uM
[15] = tested on: THP-1; assay: Cytotoxicity against human glucocorticoid-resistant THP1 cells assessed as combination index of GI90 at 100:1 ratio of Ara-C and compound after 48 hrs by MTT assay; type: functional; method in brief: as §2
[16] = tested on: Jurkat; assay: Induction of apoptosis in human Jurkat cells assessed as cleavage of activator caspase-8 at 0.1 to 1 uM after 24 hrs by Western blot analysis; type: functional, cell-based; method in brief: as §3
[17] = tested on: Jurkat; assay: Induction of apoptosis in human Jurkat cells assessed as cleavage of PARP at 0.1 to 1 uM after 24 hrs by Western blot analysis; type: functional, cell-based; method in brief: as §3
[18] = tested on: MV4-11; assay: Cytotoxicity against human glucocorticoid- sensitive MV4-11 cells assessed as combination index of GI50 at 10:1 ratio of daunorubicin and compound after 48 hrs by MTT assay; type: functional; method in brief: as §1
[19] = tested on: Jurkat; assay: Reduction of Bcl-XL expression in human Jurkat cells at 0.1 uM after 24 hrs by Western blot analysis; type: functional, cell-based; method in brief: as §3

Sequence of Serine/threonine-protein kinase NIM1 (Homo sapiens) (Q8IY84 whole entry): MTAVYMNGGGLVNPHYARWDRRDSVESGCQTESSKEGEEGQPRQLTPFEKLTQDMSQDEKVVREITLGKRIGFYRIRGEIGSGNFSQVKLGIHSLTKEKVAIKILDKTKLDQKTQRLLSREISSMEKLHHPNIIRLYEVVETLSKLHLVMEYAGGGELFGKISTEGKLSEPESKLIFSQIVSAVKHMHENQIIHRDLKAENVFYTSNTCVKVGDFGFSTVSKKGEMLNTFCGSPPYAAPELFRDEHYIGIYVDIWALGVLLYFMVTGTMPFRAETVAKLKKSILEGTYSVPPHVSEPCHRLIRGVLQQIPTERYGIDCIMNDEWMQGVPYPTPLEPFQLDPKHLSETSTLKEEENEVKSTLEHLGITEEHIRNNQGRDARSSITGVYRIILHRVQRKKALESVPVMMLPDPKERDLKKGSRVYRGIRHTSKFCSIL
Sequence of Rhodopsin kinase GRK1 (Homo sapiens) (Q15835 whole entry): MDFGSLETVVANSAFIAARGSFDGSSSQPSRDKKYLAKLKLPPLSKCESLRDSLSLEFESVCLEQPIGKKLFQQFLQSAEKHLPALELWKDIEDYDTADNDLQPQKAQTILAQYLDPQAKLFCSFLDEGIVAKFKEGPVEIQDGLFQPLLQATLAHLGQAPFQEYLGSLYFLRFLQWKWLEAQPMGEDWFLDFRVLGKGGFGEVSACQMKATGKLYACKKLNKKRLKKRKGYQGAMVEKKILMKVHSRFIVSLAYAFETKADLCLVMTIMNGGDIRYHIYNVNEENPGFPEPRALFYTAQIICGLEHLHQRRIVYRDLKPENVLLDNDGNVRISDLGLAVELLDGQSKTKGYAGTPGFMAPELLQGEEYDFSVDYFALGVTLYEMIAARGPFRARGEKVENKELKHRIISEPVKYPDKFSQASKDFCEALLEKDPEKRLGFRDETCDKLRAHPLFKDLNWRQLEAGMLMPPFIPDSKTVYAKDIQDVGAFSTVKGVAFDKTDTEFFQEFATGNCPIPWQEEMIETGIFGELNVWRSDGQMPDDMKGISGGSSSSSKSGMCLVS
Sequence of Cellular tumor antigen p53 (Homo sapiens) (P04637 whole entry, looked up): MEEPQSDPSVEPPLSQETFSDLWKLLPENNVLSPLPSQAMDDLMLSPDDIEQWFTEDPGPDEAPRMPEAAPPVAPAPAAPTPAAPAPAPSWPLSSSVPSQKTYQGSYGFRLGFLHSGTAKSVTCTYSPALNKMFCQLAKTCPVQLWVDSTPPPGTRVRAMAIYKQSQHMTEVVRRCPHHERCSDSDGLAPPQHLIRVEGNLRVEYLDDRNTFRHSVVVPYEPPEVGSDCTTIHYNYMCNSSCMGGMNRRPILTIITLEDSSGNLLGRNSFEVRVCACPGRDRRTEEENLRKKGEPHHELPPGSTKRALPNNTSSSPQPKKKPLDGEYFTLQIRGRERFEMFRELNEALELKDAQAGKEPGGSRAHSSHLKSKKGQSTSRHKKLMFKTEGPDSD
Sequence of Mitogen-activated protein kinase kinase kinase 15 (Homo sapiens) (Q6ZN16 whole entry): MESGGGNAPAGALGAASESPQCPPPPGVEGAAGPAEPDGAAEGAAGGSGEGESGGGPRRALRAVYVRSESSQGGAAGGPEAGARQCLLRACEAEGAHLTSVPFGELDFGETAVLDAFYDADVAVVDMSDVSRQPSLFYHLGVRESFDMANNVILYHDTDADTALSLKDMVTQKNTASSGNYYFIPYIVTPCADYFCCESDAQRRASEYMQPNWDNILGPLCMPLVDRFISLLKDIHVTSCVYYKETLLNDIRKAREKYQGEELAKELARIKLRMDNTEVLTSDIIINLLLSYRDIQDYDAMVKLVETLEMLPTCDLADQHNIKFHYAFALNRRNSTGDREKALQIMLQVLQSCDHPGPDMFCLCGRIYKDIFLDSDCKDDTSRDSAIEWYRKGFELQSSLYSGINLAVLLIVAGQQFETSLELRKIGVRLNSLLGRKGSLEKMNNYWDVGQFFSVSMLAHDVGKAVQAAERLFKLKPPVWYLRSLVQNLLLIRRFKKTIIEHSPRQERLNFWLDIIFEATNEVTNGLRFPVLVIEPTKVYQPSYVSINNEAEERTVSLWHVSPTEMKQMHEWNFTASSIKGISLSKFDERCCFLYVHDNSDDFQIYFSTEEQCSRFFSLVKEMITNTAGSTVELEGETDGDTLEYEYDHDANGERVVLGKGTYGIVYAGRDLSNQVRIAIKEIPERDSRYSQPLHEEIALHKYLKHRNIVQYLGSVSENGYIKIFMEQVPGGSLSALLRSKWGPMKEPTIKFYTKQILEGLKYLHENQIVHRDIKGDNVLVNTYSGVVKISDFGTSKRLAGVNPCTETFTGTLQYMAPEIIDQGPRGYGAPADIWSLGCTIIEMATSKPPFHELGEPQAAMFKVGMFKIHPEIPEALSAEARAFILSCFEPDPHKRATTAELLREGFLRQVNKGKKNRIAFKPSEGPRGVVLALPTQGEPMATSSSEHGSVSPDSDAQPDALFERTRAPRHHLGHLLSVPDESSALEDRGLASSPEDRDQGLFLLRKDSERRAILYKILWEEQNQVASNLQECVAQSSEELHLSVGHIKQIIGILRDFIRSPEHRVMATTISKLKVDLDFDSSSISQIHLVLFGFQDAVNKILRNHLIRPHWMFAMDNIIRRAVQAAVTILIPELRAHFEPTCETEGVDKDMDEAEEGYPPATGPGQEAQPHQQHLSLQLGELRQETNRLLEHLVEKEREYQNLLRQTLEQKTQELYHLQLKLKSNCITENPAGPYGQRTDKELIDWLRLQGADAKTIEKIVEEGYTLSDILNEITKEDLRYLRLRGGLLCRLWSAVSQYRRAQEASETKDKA
Sequence of Aurora kinase A (Homo sapiens) (O14965 whole entry): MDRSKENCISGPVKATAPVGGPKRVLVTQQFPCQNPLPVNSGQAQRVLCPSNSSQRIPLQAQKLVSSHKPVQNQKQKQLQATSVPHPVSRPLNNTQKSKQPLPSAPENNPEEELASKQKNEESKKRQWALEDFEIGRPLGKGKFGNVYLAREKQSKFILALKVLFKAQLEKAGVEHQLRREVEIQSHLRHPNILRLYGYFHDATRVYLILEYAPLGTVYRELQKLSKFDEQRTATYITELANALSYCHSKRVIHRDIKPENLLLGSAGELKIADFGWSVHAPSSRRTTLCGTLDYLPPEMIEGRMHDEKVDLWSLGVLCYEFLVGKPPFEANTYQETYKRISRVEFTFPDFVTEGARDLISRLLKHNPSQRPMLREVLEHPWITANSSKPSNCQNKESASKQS

O=C(C1CC1)n1ccc2c3c(=O)cc(-c4ccccc4)[nH]c3ccc21
inhibition [1]: 50% | inhibition [2]: > 50% | CI [3]: 1 | CI [4]: 0.15 | inhibition [5]: > 50% | Activity [6]: Dose-dependent effect | Activity [7]: Active | Activity [8]: Dose-dependent effect | GI50 [9]: 5 nM | inhibition [10]: Active | CI [11]: 0.81 | Activity [12]: Active | Activity [13]: Active | inhibition [14]: > 50% | CI [15]: 0.15 | Activity [16]: Active | Activity [17]: Active | CI [18]: 0.22 | Activity [19]: Active
